Measured values reported in ChEMBL document CHEMBL3102828, “Synthesis and antibacterial activity of a series of novel 9-O-acetyl- 4'-substituted 16-membered macrolides derived from josamycin” (2014).
Converted amounts (≈) assume the structure as drawn.

Columns and labels:
Type in all cases: functional
[1] = tested on: Staphylococcus epidermidis; test: Antimicrobial activity against methicillin-sensitive Staphylococcus epidermidis 09-9 by broth microdilution method
Method in brief: (§1)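 MICs determined by broth microdilution as recommended by CLSI. Tested against a panel of five S. aureus strains and three S. epidermidis strains. ATCC 29213, 15 and 09–06 are methicillin-sensitive S. aureus. Josamycin served as the reference.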

[2] = tested on: Staphylococcus epidermidis; test: Antimicrobial activity against methicillin-resistant Staphylococcus epidermidis 09-3 by broth microdilution method
Method in brief: (§2)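 MIC read-out from broth microdilution performed according to CLSI recommendations; each strain was tested in vitro alongside the parent macrolide reference.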

[3] = tested on: Staphylococcus epidermidis; test: Antimicrobial activity against methicillin-sensitive Staphylococcus epidermidis ATCC 12228 by broth microdilution method; method in brief: as §1
Staphylococcus aureus [4] = test: Antimicrobial activity against methicillin-resistant Staphylococcus aureus 09-13 by broth microdilution method; method in brief: as §2
Staphylococcus aureus [5] = test: Antimicrobial activity against methicillin-sensitive Staphylococcus aureus 09-6 by broth microdilution method; method in brief: as §1
Staphylococcus aureus [6] = test: Antimicrobial activity against methicillin-sensitive Staphylococcus aureus 15 by broth microdilution method; method in brief: as §1
Staphylococcus aureus [7] = test: Antimicrobial activity against methicillin-resistant Staphylococcus aureus ATCC 33591 by broth microdilution method; method in brief: as §2
Staphylococcus aureus [8] = test: Antimicrobial activity against methicillin-sensitive Staphylococcus aureus ATCC 29213 by broth microdilution method; method in brief: as §1

Row | SMILES | MIC [1] | MIC [2] | MIC [3] | MIC (Staphylococcus aureus [4]) | MIC (Staphylococcus aureus [5]) | MIC (Staphylococcus aureus [6]) | MIC (Staphylococcus aureus [7]) | MIC (Staphylococcus aureus [8])
1 | CO[C@H]1/C=C\C(=O)O[C@H](C)C/C=C/C=C/[C@H](OC(C)=O)[C@H](C)C[C@H](CC=O)[C@@H]1O[C@@H]1O[C@H](C)[C@@H](O)[C@H](N(C)C)[C@H]1O | 64 µg/mL (≈ 110 µM) | > 64 µg/mL | 64 µg/mL (≈ 110 µM) | > 64 µg/mL | > 64 µg/mL | > 64 µg/mL | > 64 µg/mL | > 64 µg/mL
2 | CO[C@H]1/C=C\C(=O)O[C@H](C)C/C=C/C=C/[C@H](O)[C@H](C)C[C@H](CC=O)[C@@H]1O[C@@H]1O[C@H](C)[C@@H](O)[C@H](N(C)C)[C@H]1O | > 32 µg/mL | > 32 µg/mL | > 32 µg/mL | > 32 µg/mL | > 32 µg/mL | > 32 µg/mL | > 32 µg/mL | > 32 µg/mL
3 | CO[C@@H]1[C@@H](O[C@@H]2O[C@H](C)[C@@H](OC(=O)Nc3ccc(C(F)(F)F)cc3)[C@H](N(C)C)[C@H]2O)[C@@H](CC=O)C[C@@H](C)[C@@H](OC(C)=O)/C=C/C=C/C[C@@H](C)OC(=O)C[C@H]1OC(C)=O | > 64 µg/mL | > 64 µg/mL | > 64 µg/mL | > 64 µg/mL | > 64 µg/mL | > 64 µg/mL | > 64 µg/mL | > 64 µg/mL
4 | CO[C@H]1/C=C\C(=O)O[C@H](C)C/C=C/C=C/[C@H](OC(C)=O)[C@H](C)C[C@H](CC=O)[C@@H]1O[C@@H]1O[C@H](C)[C@@H](OC(=O)Nc2ccc(C(F)(F)F)cc2)[C@H](N(C)C)[C@H]1O | > 64 µg/mL | > 64 µg/mL | > 64 µg/mL | > 64 µg/mL | > 64 µg/mL | > 64 µg/mL | > 64 µg/mL | > 64 µg/mL
5 | CO[C@H]1/C=C\C(=O)O[C@H](C)C/C=C/C=C/[C@H](O)[C@H](C)C[C@H](CC=O)[C@@H]1O[C@@H]1O[C@H](C)[C@@H](OC(=O)Nc2ccc(C(F)(F)F)cc2)[C@H](N(C)C)[C@H]1O | > 64 µg/mL | > 64 µg/mL | > 64 µg/mL | > 64 µg/mL | > 64 µg/mL | > 64 µg/mL | > 64 µg/mL | > 64 µg/mL
6 | CO[C@@H]1[C@@H](O[C@@H]2O[C@H](C)[C@@H](OC(=O)c3ccccc3)[C@H](N(C)C)[C@H]2O)[C@@H](CC=O)C[C@@H](C)[C@@H](OC(C)=O)/C=C/C=C/C[C@@H](C)OC(=O)C[C@H]1OC(C)=O | 8 µg/mL (≈ 10.7 µM) | > 64 µg/mL | 8 µg/mL (≈ 10.7 µM) | > 64 µg/mL | 8 µg/mL (≈ 10.7 µM) | 8 µg/mL (≈ 10.7 µM) | > 64 µg/mL | 8 µg/mL (≈ 10.7 µM)
7 | COc1ccc(C(=O)O[C@H]2[C@H](N(C)C)[C@@H](O)[C@H](O[C@H]3[C@@H](CC=O)C[C@@H](C)[C@@H](OC(C)=O)/C=C/C=C/C[C@@H](C)OC(=O)C[C@@H](OC(C)=O)[C@@H]3OC)O[C@@H]2C)cc1 | 8 µg/mL (≈ 10.3 µM) | > 64 µg/mL | 8 µg/mL (≈ 10.3 µM) | > 64 µg/mL | 8 µg/mL (≈ 10.3 µM) | 8 µg/mL (≈ 10.3 µM) | > 64 µg/mL | 8 µg/mL (≈ 10.3 µM)
8 | CO[C@@H]1[C@@H](O[C@@H]2O[C@H](C)[C@@H](OC(=O)c3ccc([N+](=O)[O-])cc3)[C@H](N(C)C)[C@H]2O)[C@@H](CC=O)C[C@@H](C)[C@@H](OC(C)=O)/C=C/C=C/C[C@@H](C)OC(=O)C[C@H]1OC(C)=O | 32 µg/mL (≈ 40.5 µM) | > 64 µg/mL | 32 µg/mL (≈ 40.5 µM) | > 64 µg/mL | 32 µg/mL (≈ 40.5 µM) | > 64 µg/mL | > 64 µg/mL | 32 µg/mL (≈ 40.5 µM)
9 | CO[C@@H]1[C@@H](O[C@@H]2O[C@H](C)[C@@H](OC(=O)/C=C/c3ccccc3)[C@H](N(C)C)[C@H]2O)[C@@H](CC=O)C[C@@H](C)[C@@H](OC(C)=O)/C=C/C=C/C[C@@H](C)OC(=O)C[C@H]1OC(C)=O | 4 µg/mL (≈ 5.18 µM) | > 32 µg/mL | 4 µg/mL (≈ 5.18 µM) | > 32 µg/mL | 8 µg/mL (≈ 10.4 µM) | > 32 µg/mL | > 32 µg/mL | 8 µg/mL (≈ 10.4 µM)
10 | CO[C@@H]1[C@@H](O[C@@H]2O[C@H](C)[C@@H](OC(=O)/C=C/c3ccnc4ccccc34)[C@H](N(C)C)[C@H]2O)[C@@H](CC=O)C[C@@H](C)[C@@H](OC(C)=O)/C=C/C=C/C[C@@H](C)OC(=O)C[C@H]1OC(C)=O | 8 µg/mL (≈ 9.72 µM) | > 64 µg/mL | 8 µg/mL (≈ 9.72 µM) | > 64 µg/mL | 8 µg/mL (≈ 9.72 µM) | 16 µg/mL (≈ 19.4 µM) | > 64 µg/mL | 8 µg/mL (≈ 9.72 µM)
11 | CO[C@@H]1[C@@H](O[C@@H]2O[C@H](C)[C@@H](OC(=O)CCc3ccccc3)[C@H](N(C)C)[C@H]2O)[C@@H](CC=O)C[C@@H](C)[C@@H](OC(C)=O)/C=C/C=C/C[C@@H](C)OC(=O)C[C@H]1OC(C)=O | 4 µg/mL (≈ 5.17 µM) | > 32 µg/mL | 4 µg/mL (≈ 5.17 µM) | > 32 µg/mL | 4 µg/mL (≈ 5.17 µM) | 8 µg/mL (≈ 10.3 µM) | > 32 µg/mL | 4 µg/mL (≈ 5.17 µM)
12 | CCCC(=O)O[C@H]1[C@H](N(C)C)[C@@H](O)[C@H](O[C@H]2[C@@H](CC=O)C[C@@H](C)[C@@H](OC(C)=O)/C=C/C=C/C[C@@H](C)OC(=O)C[C@@H](OC(C)=O)[C@@H]2OC)O[C@@H]1C | 4 µg/mL (≈ 5.62 µM) | > 64 µg/mL | 4 µg/mL (≈ 5.62 µM) | > 64 µg/mL | 4 µg/mL (≈ 5.62 µM) | 4 µg/mL (≈ 5.62 µM) | > 64 µg/mL | 4 µg/mL (≈ 5.62 µM)
13 | CO[C@@H]1[C@@H](O[C@@H]2O[C@H](C)[C@@H](OC(=O)CC(C)C)[C@H](N(C)C)[C@H]2O)[C@@H](CC=O)C[C@@H](C)[C@@H](OC(C)=O)/C=C/C=C/C[C@@H](C)OC(=O)C[C@H]1OC(C)=O | 8 µg/mL (≈ 11 µM) | > 64 µg/mL | 8 µg/mL (≈ 11 µM) | > 64 µg/mL | 8 µg/mL (≈ 11 µM) | 8 µg/mL (≈ 11 µM) | > 64 µg/mL | 8 µg/mL (≈ 11 µM)
14 | CO[C@@H]1[C@@H](O[C@@H]2O[C@H](C)[C@@H](O)[C@H](N(C)C)[C@H]2O)[C@@H](CC=O)C[C@@H](C)[C@@H](OC(C)=O)/C=C/C=C/C[C@@H](C)OC(=O)C[C@H]1OC(C)=O | 16 µg/mL (≈ 24.9 µM) | > 32 µg/mL | 16 µg/mL (≈ 24.9 µM) | > 32 µg/mL | 16 µg/mL (≈ 24.9 µM) | 16 µg/mL (≈ 24.9 µM) | > 32 µg/mL | 16 µg/mL (≈ 24.9 µM)
15 | CO[C@@H]1[C@@H](O[C@@H]2O[C@H](C)[C@@H](O[C@H]3C[C@@](C)(O)[C@@H](OC(=O)CC(C)C)[C@H](C)O3)[C@H](N(C)C)[C@H]2O)[C@@H](CC=O)C[C@@H](C)[C@@H](O)/C=C/C=C/C[C@@H](C)OC(=O)C[C@H]1OC(C)=O [JOSAMYCIN] | 2 µg/mL (≈ 2.42 µM) | > 32 µg/mL | 1 µg/mL (≈ 1.21 µM) | 32 µg/mL (≈ 38.6 µM) | 1 µg/mL (≈ 1.21 µM) | 2 µg/mL (≈ 2.42 µM) | > 32 µg/mL | 1 µg/mL (≈ 1.21 µM)
